# Screening results (PubChem)
# PP1 inh = counter-screen for PP5 inhibitors: inhibitors of human PP1-alpha | inhibition, % at 6.7 µM | 0.9% of 320,000 active | purified PP1alpha, OMFP fluorescence | P62136;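 active = inhibition above the mean inhibition of all tested compounds plus 3 SD, computed separately for each screening campaign, cut at about 15% in these data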
# Target sequence (P62136 whole entry, looked up): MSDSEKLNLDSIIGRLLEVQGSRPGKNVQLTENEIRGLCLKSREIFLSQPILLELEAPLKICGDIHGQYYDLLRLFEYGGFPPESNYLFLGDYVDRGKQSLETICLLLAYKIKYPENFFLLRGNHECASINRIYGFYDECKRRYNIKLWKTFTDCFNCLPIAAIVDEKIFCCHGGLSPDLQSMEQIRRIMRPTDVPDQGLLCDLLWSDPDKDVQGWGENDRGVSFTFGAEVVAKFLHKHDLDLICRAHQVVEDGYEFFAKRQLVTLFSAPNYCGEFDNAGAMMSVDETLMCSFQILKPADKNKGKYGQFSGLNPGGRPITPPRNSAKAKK
# NR2E3 ag-1 = agonists of human NR2E3 nuclear receptor | inhibition of corepressor binding, % at 3.98 µM | Q9Y5X4 | CHO-S Gal4-NCOR/VP16-NR2E3 two-hybrid, luciferase | 0.35% of 360,000 active;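 active = inhibition above the mean of all tested compounds plus 3 SD, cut at about 70% in these data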;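 also: 0% = DMSO with NR2E3 transfected cells and 100% = cells lacking NR2E3 construct; higher means lower luciferase signal from less NR2E3 corepressor binding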
# Target sequence (Q9Y5X4 whole entry, looked up, the tested form may be a part): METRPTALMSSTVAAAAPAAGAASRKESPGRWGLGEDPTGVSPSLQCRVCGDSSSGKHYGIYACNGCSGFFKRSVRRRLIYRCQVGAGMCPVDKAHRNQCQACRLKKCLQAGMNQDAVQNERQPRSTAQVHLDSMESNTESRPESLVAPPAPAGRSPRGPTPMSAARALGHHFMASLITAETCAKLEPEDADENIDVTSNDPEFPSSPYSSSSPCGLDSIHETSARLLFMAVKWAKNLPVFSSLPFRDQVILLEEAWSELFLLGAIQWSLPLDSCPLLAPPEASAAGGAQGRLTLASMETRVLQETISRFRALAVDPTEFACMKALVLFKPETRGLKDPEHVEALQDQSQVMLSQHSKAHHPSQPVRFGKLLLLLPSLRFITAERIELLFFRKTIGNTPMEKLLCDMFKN
# NR2E3 ag-2 = NR2E3 (human) agonism; GST-NR2E3/biotin-RetCOR TR-FRET, 1536-well; AID 2300; 0.12% of 320,000 active; inhibition of corepressor binding, % at 4.78 µM; Q9Y5X4;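 active = percent inhibition above the cutoff of mean plus 3 SD of all tested compounds, set per screening campaign, cut at about 20% in these data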;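 also: 0% = DMSO wells and 100% = biotin wells as full block of FRET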
#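 System: GST-NR2E3 and biotin-RetCOR proteins; probe or stimulus: 7 nM biotin-RetCOR; doses: compound at 4.8 µM, single dose; schedule: Compound–protein incubation for 5 h at 4 °C; detection: time-resolved FRET; read-out: percent inhibition; controls: biotin wells as high control, 0.6% DMSO wells as low control; format: 1536-well plates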
# PP5 inh = PP5 (human) phosphatase inhibition | purified PP5c, OMFP substrate fluorescence | inhibition, % at 6.7 µM | 0.18% of 320,000 active | AID 1987;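 active = inhibition above the campaign's mean inhibition across all tested compounds plus 3 SD, cut at about 9.5% in these data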;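 also: 0% = DMSO only and 100% = 100 µM cantharidin control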
# PP5 conf = confirmation of human PP5 phosphatase inhibitors. inhibition, % at 6.7 µM. AID 2331. Purified PP5, fluorogenic phosphatase substrate, fluorescence. 22% of 460 active. shares compounds with PP5 inh; in the data active = inhibition above about 9.5%
# PP1 counter 3x = counter-screen for PP5 inhibitors: human PP1 phosphatase inhibition. PP1 enzyme, fluorescent phosphatase substrate. inhibition, % at 6.7 µM. shares compounds with PP5 inh. 4% of 460 active. AID 2355; in the data active = inhibition above about 16%
# Starred values were filed as active, the others as inactive; nt = no result shown. The list is not random: actives were taken first. Their share in the collection is about 1.3%.
SMILES,PP1 inh,NR2E3 ag-1,NR2E3 ag-2,PP5 inh,PP5 conf,PP1 counter 3x
CN1CCC(NC(=O)Nc2ccc(Br)cc2)CC1,-3.5,-0.8,-3.6,12.9*,-4.1,-4.6
O=C(Cc1ccc2c(c1)OCCO2)Nc1cc(C(F)(F)F)ccc1N1CCOCC1,nt,9.6,nt,nt,nt,nt
COc1ccccc1/C=N/Nc1cc(N(C)C)nc(N(C)C)n1,-3.6,-9.4,3.0,18.2*,29.7*,4.5
O=C(O)c1ccc(/C=N\Nc2ccc(S(=O)(=O)N3CCOCC3)cc2[N+](=O)[O-])cc1,-0.4,-4.1,-1.5,1.2,nt,nt
CC1=NN(c2ccccc2)C(=O)/C1=C/C=C/C=C/N(C)C,3.4,-9.6,-8.5,10.4*,13.9*,12.1
CCc1nnc(NS(=O)(=O)c2ccc(NC(=O)c3ccc(C#N)cc3)cc2)s1,-3.7,-39.4,3.0,0.7,nt,nt
NS(=O)(=O)c1ccc(CNC(=O)c2ccc(NS(=O)(=O)c3ccc4[nH]c(=O)[nH]c4c3)cc2)cc1,-4.4,-12.6,-2.6,-1.2,nt,nt
O=C(OCc1ccccc1)N1CCC2CC1c1cc(/C=C/CCCSc3ncccn3)ccc12 (centres undefined),nt,-12.3,nt,nt,nt,nt
COc1ccc(CN2CCN(C(=O)CCC(=O)Nc3nnc(C4CCCCC4)s3)CC2)cc1F,7.0,-19.6,1.7,1.8,nt,nt
CCCNC(=O)C1(C)CCCN(Cc2ccc(C(=O)OCC)o2)C1 (centres undefined),nt,5.8,nt,nt,nt,nt
COc1cc(C=O)ccc1OCCSc1ccc(Cl)cc1,0.5,-83.9,-2.2,15.2*,-1.1,-1.1
CCOc1ccccc1C(=O)NC(C(=O)OCC(=O)Nc1nnc(-c2ccccc2)o1)C(C)C (centres undefined),15.9*,21.8,-2.6,1.5,nt,nt
Cc1ccc(-c2nc3ccc(Cl)cn3c2Cc2cccc(Cl)c2)cc1,nt,-7.1,nt,nt,nt,nt
C[C@@H](CO)NC(=O)c1ccc2c3n(nc2c1)-c1ccccc1CO3,-2.1,-90.3,-0.8,-0.6,nt,nt
CCCS(=O)(=O)NC(=O)C1(C)CCCN(C(=O)c2cc(OC)ccc2Br)C1 (centres undefined),nt,-24.9,nt,nt,nt,nt
COc1ccc(OC)c(C2=Nn3c(nnc3-c3cccc(OC(C)C)c3)SC2)c1,2.7,9.7,0.7,12.4*,0.5,-0.1
O=C(NC1(O)C(=O)c2ccccc2C1=O)c1ccc(C(F)(F)F)cc1,5.6,-7.9,0.8,17.9*,37.9*,12.6
CC(=O)c1c(C)[nH]c(C(=O)CN2C(=O)NC(CCc3ccccc3)C2=O)c1C (centres undefined),-0.7,-17.5,1.7,-0.2,nt,nt
COc1cc(/C=C2\SC(=O)N(CCN)C2=O)ccc1OS(=O)(=O)c1cc(C)ccc1C,nt,4.7,nt,nt,nt,nt
NC(=O)NCCC1=CCCCC1,1.0,-20.4,-1.3,2.4,nt,nt
Cc1nc(N2CCC(C)CC2)c2oc3ccccc3c2n1,-1.5,9.8,2.4,5.8,nt,nt
FC(F)C(F)(F)C(F)(F)C(F)(F)c1cc(-c2ccccc2)n[nH]1,-4.2,-23.8,7.3,10.8*,9.7*,9.6
O=C(Nc1nc(-c2ccc([N+](=O)[O-])cc2)cs1)C1=COCCO1,nt,-28.1,nt,nt,nt,nt
O=C(CSc1nc2c([nH]c3ccccc32)c(=O)n1-c1ccccc1)N1CCOCC1,8.7,0.5,2.7,-0.2,nt,nt
COc1ccc(Oc2ccc3c(C(F)(F)F)cc(C(F)(F)F)nc3n2)cc1,0.1,11.9,-0.5,15.6*,3.0,1.5
SMILES,PP1 inh,NR2E3 ag-1,NR2E3 ag-2,PP5 inh,PP5 conf,PP1 counter 3x
CO/N=C(\CCC(=O)O)c1cccs1,-1.2,-1.4,-0.1,9.7*,-6.2,-4.0
CNC(=O)N(O)C1N(/N=C/c2cc(Br)ccc2O)C(=S)SC1(C)C (centres undefined),0.1,-24.6,-0.2,5.7,nt,nt
COc1ccc(OC)c(NC2c3ncccc3C(=O)N2Cc2ccco2)c1 (centres undefined),1.4,12.1,0.3,0.7,nt,nt
COc1ccc(CN2C(=O)C(CC(C)C)Nc3ncnc(N4CCCCC4)c32)cc1 (centres undefined),15.9*,5.3,-1.9,2.9,nt,nt
CN(C)c1nc(SCCOC(=O)COc2ccc(Cl)cc2Cl)nc(N(C)C)n1,-2.2,-10.2,1.2,11.2*,-2.7,-2.2
CN(C)S(=O)(=O)c1cccc(NC(=O)CSc2cccc3cccnc23)c1,8.1,14.7,-2.4,1.2,nt,nt
CCc1cc(-c2cnnn2Cc2ccc3ccccc3c2)ccc1-c1cn(CC(C)C)nn1,nt,-36.8,nt,nt,nt,nt
Cc1nc(C(=O)O)nn1-c1cc(Cl)ccc1Cl,-5.9,16.9,0.2,-1.2,nt,nt
CCSc1nc2ccccc2c(=O)n1CCc1ccc(OC)c(OC)c1,-2.7,-31.3,1.8,10.1*,-0.9,0.1
CC(C)c1cc(C(=O)N/N=C/c2c[nH]c3ccccc23)n[nH]1,-1.5,4.0,1.9,9.8*,-5.6,-3.1
COc1ccc(C2=Nn3c(nnc3-c3ccncc3)SC2)cc1,-2.5,-7.1,2.8,11.5*,-2.7,-3.2
N[C@@H](Cc1ccc(O)c(O)c1)C(=O)O,nt,-3.7,nt,nt,nt,nt
CSc1nc2nc(C)c(C/C=C/c3ccccc3)c(=O)n2[nH]1,-7.0,-31.8,1.8,2.6,nt,nt
Cc1ccc(NS(=O)(=O)c2ccc(NC(=O)c3cccc(NC(=O)C(C)C)c3)cc2)cc1,1.4,13.2,4.1,9.8*,4.5,1.9
Cc1ccc2nsnc2c1NC(=O)c1ccc(-c2cc(Cl)ccc2Cl)o1,25.4*,-8.4,3.0,4.5,nt,nt
CCOc1cc(/C=C2\C(=O)N(c3ccc(C(N)=O)cc3)N=C2C)ccc1OC(=O)c1cccs1,-0.3,6.0,12.0,12.1*,5.9,7.3
Cc1nnc(SCC(=O)c2ccc(Cl)cc2)n(N)c1=O,-1.9,-166.0,-0.6,-1.4,nt,nt
COCC(C)n1c(-c2ccc3c(c2)NC(=O)CO3)csc1=Nc1ccc(OC(F)F)cc1 (centres undefined),2.8,32.2,-0.3,12.2*,1.7,2.6
COc1cc(OC)c(C2C(C(=O)Nc3ccc(C)cc3C)=C(C)Nc3ncnn32)cc1OC (centres undefined),2.5,-13.0,1.9,14.6*,-3.5,-3.1
COCC(=O)N(Cc1cc2cc(C)ccc2[nH]c1=O)c1ccccc1,0.2,-0.9,3.8,0.8,nt,nt
Oc1ccccc1Nc1nc(NCc2ccco2)c2ccccc2n1,7.0,-5.1,-2.0,5.8,nt,nt
O=C(Nc1ccc2oc(-c3ccccc3)nc2c1)c1ccc2c(c1)OCCO2,-1.4,-95.1,-2.4,1.9,nt,nt
